For one series, the system named is SJSA-1. Put plainly: Inhibition of cell proliferation of human SJSA1 cells.
Series [1] relates to Rattus norvegicus. Put plainly: AUC in Sprague-Dawley rat at 3 mg/kg, po. Format: ADME, organism-based. The note with it: in vivo. An outline of the steps:
(§1)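 Sprague-Dawley rats. IV dose given as a solution in NMP:PEG200 (10:90); 3 mg/kg PO given as a suspension in CMC:water:Tween (0.5:99:0.5). AUC and Cmax dose-normalized to 1 mg/kg. Mean ± SD from four rats.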

Series [2] in a line: Equilibrium solubility in pH 6.8 buffer solution. The series is classed as physicochemical. Summed up: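 High-throughput equilibrium solubility assay at pH 6.8.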
A short description of series [3]: Tmax in Sprague-Dawley rat at 3 mg/kg, po. Format: ADME, organism-based. To be noted: in vivo.
The test system of series [4] is Rattus norvegicus. Put plainly: AUC in Sprague-Dawley rat at 1 mg/kg, iv. Format: ADME, organism-based. To be noted: in vivo. Summed up:
as §1

Series [5] is described as follows: Intrinsic clearance in rat liver microsomes. The series is classed as ADME. The note with it: read-out: CLH.
Series [6] has as its target Voltage-gated inwardly rectifying potassium channel KCNH2 (Homo sapiens, UniProt Q12809). Put plainly: Inhibition of human ERG by radioligand binding assay.
In series [7] the target is T1, Cytochrome P450 3A4 (Homo sapiens, UniProt P08684). Put plainly: Time dependent inhibition of CYP3A4 (unknown origin). The series is classed as ADME.
T1 sequence (P08684 whole entry): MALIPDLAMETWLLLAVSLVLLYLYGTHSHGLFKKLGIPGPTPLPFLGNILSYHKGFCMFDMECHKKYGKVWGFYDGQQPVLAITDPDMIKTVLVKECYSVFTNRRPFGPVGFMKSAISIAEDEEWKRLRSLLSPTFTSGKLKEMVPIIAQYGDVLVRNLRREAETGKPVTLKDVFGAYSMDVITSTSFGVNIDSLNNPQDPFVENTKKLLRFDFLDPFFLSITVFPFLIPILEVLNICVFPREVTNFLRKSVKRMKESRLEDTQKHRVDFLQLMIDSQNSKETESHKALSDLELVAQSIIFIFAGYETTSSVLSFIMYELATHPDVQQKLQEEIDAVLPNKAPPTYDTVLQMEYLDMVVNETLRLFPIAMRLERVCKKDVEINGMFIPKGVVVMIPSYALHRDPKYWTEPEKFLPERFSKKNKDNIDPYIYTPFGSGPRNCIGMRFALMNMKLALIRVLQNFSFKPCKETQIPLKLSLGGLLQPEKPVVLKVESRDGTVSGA
The nature of series [8]: Terminal half life in Sprague-Dawley rat at 1 mg/kg, iv. Format: ADME, organism-based. The note with it: Sprague-Dawley, in vivo, read-out: beta t1/2 (converted). Summed up:
as §1

Series [9] in a line: Permeability from apical to basolateral side in human Caco2 cells. Format: ADME, cell-based. The note with it: Caco-2.
The nature of series [10]: Permeability in human Caco2 cells assessed as drug recovery during apical to basolateral transport. Format: ADME, cell-based. The note with it: Caco-2, read-out: Drug recovery.
Series [11] concerns Rattus norvegicus. Put plainly: Oral bioavailability in Sprague-Dawley rat at 3 mg/kg. The series is classed as ADME, organism-based. To be noted: in vivo. Summed up:
as §1

A short description of series [12]: Clearance in Sprague-Dawley rat at 1 mg/kg, iv. Format: ADME, organism-based. The note with it: in vivo. Summed up: as §1
A short description of series [13]: Protein binding in Sprague-Dawley rat plasma by equilibrium dialysis method. The series is classed as ADME, cell-free. To be noted: read-out: PPB. An outline of the steps:
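Rat plasma protein binding by rapid equilibrium dialysis (RED) in 100% plasma.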

Series [14] in a line: Cmax in Sprague-Dawley rat at 3 mg/kg, po. Format: ADME, organism-based. Also on record: dose 3 mg/kg, route oral. To be noted: in vivo. An outline of the steps: as §1
A short description of series [15]: Volume of distribution at steady state in Sprague-Dawley rat at 1 mg/kg, iv. Format: ADME, organism-based. The note with it: Sprague-Dawley, in vivo, read-out: Vdss.
Series [16] is described as follows: Permeability from basolateral to apical side in human Caco2 cells. Format: ADME, cell-based. The note with it: Caco-2.
Series [17] is described as follows: Half life in rat liver microsomes. Format: ADME.
Series [18] in a line: Octanol water partition coefficient, logP of the compound. The series is classed as physicochemical.
In series [19] the target is T1, Cytochrome P450 3A4. Nature of the series: Time dependent inhibition of CYP3A4 in human liver microsomes. The series is classed as ADME.
Series [20] is described as follows: Intrinsic clearance in human liver microsomes. Format: ADME. The note with it: read-out: CLH.
Series [21] addresses Tumour suppressor p53/oncoprotein Mdm2 (Homo sapiens, UniProt Q00987). Put plainly: Inhibition of MDM2/p53 interaction (unknown origin) using biotinylated MDM2 and Cy5-p53 (18 to 26 amino acids) by TR-FRET assay. The series is classed as protein assay.
Series [22] is described as follows: Intrinsic clearance in monkey liver microsomes. Format: ADME, Macaca mulatta. To be noted: rhesus monkey, read-out: CLH.
Series [23] can be described thus: Inhibition of rat MDM2 by TR-FRET assay.
Series [24] deals with E3 ubiquitin-protein ligase Mdm2 (Canis lupus familiaris, UniProt P56950). Put plainly: Inhibition of dog MDM2 by TR-FRET assay.
E3 ubiquitin-protein ligase Mdm2 (Canis lupus familiaris, UniProt P56950), sequence (P56950 whole entry): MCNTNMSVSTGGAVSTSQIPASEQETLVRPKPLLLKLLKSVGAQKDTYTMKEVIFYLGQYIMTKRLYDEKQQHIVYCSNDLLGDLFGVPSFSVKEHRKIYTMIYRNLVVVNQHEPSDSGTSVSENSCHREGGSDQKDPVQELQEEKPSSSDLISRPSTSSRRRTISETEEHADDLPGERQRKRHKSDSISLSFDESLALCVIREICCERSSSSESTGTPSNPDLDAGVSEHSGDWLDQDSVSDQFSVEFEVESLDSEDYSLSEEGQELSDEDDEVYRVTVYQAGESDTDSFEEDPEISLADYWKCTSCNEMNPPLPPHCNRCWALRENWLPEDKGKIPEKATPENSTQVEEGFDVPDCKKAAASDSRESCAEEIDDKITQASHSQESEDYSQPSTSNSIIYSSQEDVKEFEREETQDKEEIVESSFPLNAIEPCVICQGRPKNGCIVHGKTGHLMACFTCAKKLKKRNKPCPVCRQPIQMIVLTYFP
Series [25] concerns the target E3 ubiquitin-protein ligase Mdm2 (Mus musculus, UniProt P23804). Nature of the series: Inhibition of mouse MDM2 by TR-FRET assay.

Here are results for 17 molecules from ChEMBL document CHEMBL3600357 (J Med Chem, 2015).

The structures appear in SMILES notation.

Voltage-gated inwardly rectifying potassium channel KCNH2, sequence (Q12809 whole entry): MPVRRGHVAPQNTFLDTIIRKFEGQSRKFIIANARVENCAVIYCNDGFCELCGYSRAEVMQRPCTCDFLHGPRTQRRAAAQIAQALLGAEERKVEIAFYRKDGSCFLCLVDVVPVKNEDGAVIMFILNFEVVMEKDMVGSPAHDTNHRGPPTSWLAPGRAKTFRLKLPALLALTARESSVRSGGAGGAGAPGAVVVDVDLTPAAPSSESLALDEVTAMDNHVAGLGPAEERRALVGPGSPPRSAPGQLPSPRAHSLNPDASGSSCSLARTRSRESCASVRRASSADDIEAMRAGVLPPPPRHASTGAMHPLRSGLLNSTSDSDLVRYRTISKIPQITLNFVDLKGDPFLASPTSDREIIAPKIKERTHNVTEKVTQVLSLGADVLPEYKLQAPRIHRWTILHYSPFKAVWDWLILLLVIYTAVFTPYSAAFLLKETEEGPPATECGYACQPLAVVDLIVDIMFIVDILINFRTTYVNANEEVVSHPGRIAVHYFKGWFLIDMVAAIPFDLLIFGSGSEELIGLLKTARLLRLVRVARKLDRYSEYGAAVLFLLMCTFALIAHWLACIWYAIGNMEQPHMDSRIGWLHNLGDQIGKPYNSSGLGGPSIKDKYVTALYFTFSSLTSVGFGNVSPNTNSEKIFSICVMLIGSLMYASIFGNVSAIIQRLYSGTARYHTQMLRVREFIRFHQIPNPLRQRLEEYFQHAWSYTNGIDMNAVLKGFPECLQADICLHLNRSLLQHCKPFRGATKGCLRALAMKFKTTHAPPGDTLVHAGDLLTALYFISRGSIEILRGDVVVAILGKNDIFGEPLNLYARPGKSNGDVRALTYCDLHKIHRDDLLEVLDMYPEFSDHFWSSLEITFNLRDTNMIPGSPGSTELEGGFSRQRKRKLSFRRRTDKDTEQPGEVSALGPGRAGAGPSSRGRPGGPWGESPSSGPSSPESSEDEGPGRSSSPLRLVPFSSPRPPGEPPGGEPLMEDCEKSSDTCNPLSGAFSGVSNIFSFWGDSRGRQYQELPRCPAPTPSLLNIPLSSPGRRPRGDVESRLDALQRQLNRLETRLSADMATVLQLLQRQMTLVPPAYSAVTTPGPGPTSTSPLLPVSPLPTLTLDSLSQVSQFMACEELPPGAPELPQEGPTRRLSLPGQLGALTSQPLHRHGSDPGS
Tumour suppressor p53/oncoprotein Mdm2, sequence (P04637 whole entry, the tested form may be a part): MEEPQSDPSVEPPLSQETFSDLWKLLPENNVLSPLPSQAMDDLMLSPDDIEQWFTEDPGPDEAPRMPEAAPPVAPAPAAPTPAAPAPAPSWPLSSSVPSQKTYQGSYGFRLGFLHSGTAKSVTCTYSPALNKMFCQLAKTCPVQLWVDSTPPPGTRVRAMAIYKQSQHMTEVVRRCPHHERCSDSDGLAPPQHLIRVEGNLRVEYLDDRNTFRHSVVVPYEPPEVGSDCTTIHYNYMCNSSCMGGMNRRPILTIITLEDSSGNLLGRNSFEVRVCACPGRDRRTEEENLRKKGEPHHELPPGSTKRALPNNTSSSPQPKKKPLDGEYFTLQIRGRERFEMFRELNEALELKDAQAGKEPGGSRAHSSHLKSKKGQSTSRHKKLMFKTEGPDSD
Tumour suppressor p53/oncoprotein Mdm2, sequence (Q00987 whole entry, the tested form may be a part): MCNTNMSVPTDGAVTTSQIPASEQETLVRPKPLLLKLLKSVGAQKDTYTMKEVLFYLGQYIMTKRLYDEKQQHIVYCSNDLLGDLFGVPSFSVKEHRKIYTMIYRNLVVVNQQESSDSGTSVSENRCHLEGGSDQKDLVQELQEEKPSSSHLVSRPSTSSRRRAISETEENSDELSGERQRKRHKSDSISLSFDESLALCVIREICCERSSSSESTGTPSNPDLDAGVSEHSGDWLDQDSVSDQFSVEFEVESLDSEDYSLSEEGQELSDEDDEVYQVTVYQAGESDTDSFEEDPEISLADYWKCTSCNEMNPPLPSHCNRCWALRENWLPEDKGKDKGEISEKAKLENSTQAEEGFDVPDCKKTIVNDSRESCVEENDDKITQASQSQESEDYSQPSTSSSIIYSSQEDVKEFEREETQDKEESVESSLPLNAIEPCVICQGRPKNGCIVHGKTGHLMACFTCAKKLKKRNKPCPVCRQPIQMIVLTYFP
E3 ubiquitin-protein ligase Mdm2 (Mus musculus, UniProt P23804), sequence (P23804 whole entry): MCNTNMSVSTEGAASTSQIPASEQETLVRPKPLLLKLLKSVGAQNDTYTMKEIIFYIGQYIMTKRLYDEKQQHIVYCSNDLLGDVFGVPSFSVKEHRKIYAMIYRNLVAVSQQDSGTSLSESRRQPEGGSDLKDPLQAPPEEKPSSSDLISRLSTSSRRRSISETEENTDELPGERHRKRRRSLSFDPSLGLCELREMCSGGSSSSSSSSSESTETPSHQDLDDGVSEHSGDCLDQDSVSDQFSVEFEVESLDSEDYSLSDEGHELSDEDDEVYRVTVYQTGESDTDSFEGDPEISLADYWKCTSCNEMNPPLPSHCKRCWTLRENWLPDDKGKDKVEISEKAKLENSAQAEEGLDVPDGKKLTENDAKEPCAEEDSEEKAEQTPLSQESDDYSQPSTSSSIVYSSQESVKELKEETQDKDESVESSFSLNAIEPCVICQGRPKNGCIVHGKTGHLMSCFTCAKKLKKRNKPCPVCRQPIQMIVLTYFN

Regarding `CC[C@@H](C)Oc1cc2c(cc1OC)CC(=O)N(c1ccc(N(C)Cc3ccncc3)cc1)C2c1ccc(Cl)cc1` (stereo not given in full), the GI50 in the series on SJSA-1 was determined as 3860 nM.
Molecule `CC[C@@H](C)Oc1cc2c(cc1OC)CC(=O)N(c1ccc(N(C)Cc3ccncc3)cc1)[C@H]2c1ccc(Cl)cc1` gave a GI50 in the series on SJSA-1 of 1210 nM.
The same measure, in the same setting: to `CC[C@@H](C)Oc1cc2c(cc1OC)CC(=O)N(c1ccc(N(C)Cc3ccncc3)cc1)[C@@H]2c1ccc(Cl)cc1` belongs 29600 nM; to `CC[C@@H](C)Oc1cc2c(cc1OC)CC(=O)N(c1ccc(N(C)CC3CCNCC3)cc1)C2c1ccc(Cl)cc1` (stereo not given in full), 1090 nM; to `CC[C@@H](C)Oc1cc2c(cc1OC)CC(=O)N(c1ccc(N(C)C[C@H]3CC[C@H](N)CC3)cc1)C2c1ccc(Cl)cc1` (stereo not given in full), 2850 nM.
On the same count and under the same terms, to `CC[C@@H](C)Oc1cc2c(cc1OC)CC(=O)N(c1ccc(N(C)C[C@H]3CC[C@H](N(C)C)CC3)cc1)C2c1ccc(Cl)cc1` (stereo not given in full) belongs 1130 nM.
Take `CC[C@@H](C)Oc1cc2c(cc1OC)CC(=O)N(c1ccc(N(C)C[C@H]3CC[C@H](N(C)C)CC3)cc1)[C@H]2c1ccc(Cl)cc1`: the values for the AUC in the series with Rattus norvegicus [1] and in the series on Rattus norvegicus [4] were 0.297 µM·h and 1.574 µM·h, respectively. For the same molecule, the thermodynamic solubility in [2] is above 1000 µM. Also, in series [3], the Tmax is 7 h. The microsomal CLint in series [5] stood at 5.6 µL/min/mg. In addition, the IC50 in series [6] was 1300 nM. This molecule showed a K at Cytochrome P450 3A4 [7] of 0.042 min⁻¹. Moreover, the half-life in series [8] is 19.1 h; in [17], 4.1 h. For the same molecule, the Papp A→B in [9] was found to be 0.08 ×10⁻⁶ cm/s. Also, in series [10], the recovery was below 30%. For the same molecule, the GI50 in the series with SJSA-1 stood at 940 nM. In the series with Rattus norvegicus [11], this molecule returned an F of 18%. Moreover, the clearance in [12] was determined as 15 mL/min/kg. Besides, the fraction unbound in [13] was below 0.01. Also, the peak level in [14] (Cmax) was 17.6 nM. Moreover, in series [15], the Vd worked out at 23.9 L/kg. The Papp B→A in series [16] was determined as 0.12 ×10⁻⁶ cm/s.
Take `COc1cc2c(cc1OC(C)C)[C@H](c1ccc(Cl)cc1)N(c1ccc(N(C)C[C@H]3CC[C@H](N(C)C)CC3)cc1)C(=O)C2`: the lipophilicity (logP) in [18] is above 4.2. Further, at Cytochrome P450 3A4 [19], the midpoint of inhibition, the IC50, lay at 9400 nM. Further, in series [20], the microsomal CLint turned out to be 4.6 µL/min/mg. In the series with SJSA-1, it took 710 nM to inhibit growth by half (GI50).
For `CCC(=O)N[C@H]1CC[C@H](CN(C)c2ccc(N3C(=O)Cc4cc(OC)c(O[C@H](C)CC)cc4[C@@H]3c3ccc(Cl)cc3)cc2)CC1`, the values for the IC50 in series [6] and in series [21] were above 30000 nM and 20 nM, respectively. The molecule further showed a 50% growth inhibitory concentration (GI50) in the series with SJSA-1 of 4960 nM.
`COc1cc2c(cc1OC(C)C)[C@H](c1ccc(Cl)cc1)N(c1ccc(N(C)C[C@H]3CC[C@H](N4CNC(=O)C4)CC3)cc1)C(=O)C2`: in series [21], the IC50 was determined as 1.7 nM. Further, the GI50 in the series with SJSA-1 is 600 nM.
Turning to `COc1cc2c(cc1OC(C)C)[C@H](c1ccc(Cl)cc1)N(c1ccc(N(C)C[C@H]3CC[C@H](N4CCNC(=O)C4)CC3)cc1)C(=O)C2`, the microsomal CLint in [22] is 79.7 µL/min/mg; in [20] it was 3.4 µL/min/mg. In series [18], the logP was found to be 5.3. The AUC in the series on Rattus norvegicus [1] worked out at 1.018 µM·h; with Rattus norvegicus [4], 2.154 µM·h. The IC50 worked out at 11300 nM against Cytochrome P450 3A4 [19] and 16000 nM in [6]. For the same molecule, the half-life in series [8] is 9.3 h. This molecule also yielded a GI50 with SJSA-1 of 350 nM. Besides, the F with Rattus norvegicus [11] was found to be 49%. In series [13], the fraction unbound is below 0.01. The peak level in series [14] (Cmax) was 74.6 nM. Moreover, the Vd in series [15] stood at 8 L/kg.
In series [18], `COc1cc2c(cc1OC(C)C)[C@H](c1ccc(Cl)cc1)N(c1ccc(N(C)C[C@H]3CC[C@H](N(C)C)CC3)nc1)C(=O)C2` registered a logP above 6.3. Further, the results for the IC50 (against Cytochrome P450 3A4 [19]; in [21]) were 5000 nM and 1.6 nM, respectively. Moreover, the microsomal CLint in series [20] was determined as 78.3 µL/min/mg.
On to `COc1cc2c(cc1OC(C)C)[C@H](c1ccc(Cl)cc1)N(c1ccc(N(C)C[C@H]3CC[C@H](N4CC(=O)N(C)C4)CC3)nc1)C(=O)C2`, for which the figures for the microsomal CLint in series [22] and in series [20] were 224 µL/min/mg and 157 µL/min/mg, respectively. The logP in series [18] amounted to 4.4. Also, the IC50 at Cytochrome P450 3A4 [19] amounted to 13200 nM; in series [21] it was 11.4 nM.
Consider `COc1cc2c(cc1OC(C)C)[C@H](c1ccc(Cl)cc1)N(c1ccc(N(C)C[C@H]3CC[C@H](N4CCN(C)C(=O)C4)CC3)nc1)C(=O)C2`, for which the microsomal CLint is 279 µL/min/mg in series [22] and 151 µL/min/mg in series [20]. Also, the logP in series [18] was determined as 4.8. Also, on Cytochrome P450 3A4 [19], the IC50 is above 20000 nM.
For the molecule `COc1cc2c(cc1OC(C)C)[C@H](c1ccc(Cl)cc1)N(c1ccc(N(C)C[C@H]3CC[C@H](N4CCN(C)C(=O)C4)CC3)cn1)C(=O)C2`, the microsomal CLint came to 355 µL/min/mg in [22] and 156 µL/min/mg in series [20]. This molecule also showed a logP in series [18] of 4.6. On Cytochrome P450 3A4 [19], this molecule showed an IC50 above 20000 nM.
With `COc1cc2c(cc1OC(C)C)[C@H](c1ccc(Cl)cc1)N(c1cnc(N(C)C[C@H]3CC[C@H](N4CCN(C)C(=O)C4)CC3)cn1)C(=O)C2`, the microsomal CLint in series [22] was determined as 420 µL/min/mg; in [20], 220 µL/min/mg. Besides, in series [18], the lipophilicity (logP) turned out to be 4.6. For the same molecule, the IC50 on Cytochrome P450 3A4 [19] was above 20000 nM.
Take `COc1ccc(C2=N[C@@H](c3ccc(Cl)cc3)[C@@H](c3ccc(Cl)cc3)N2C(=O)N2CCNC(=O)C2)c(OC(C)C)c1` [NUTLIN-3]: the Ki in series [23] amounted to 12.6 nM; in [24], 10.5 nM; in series [25], 19.9 nM.
